Measurements reported in ChEMBL document CHEMBL2169744, “Discovery and optimization of potent and selective imidazopyridine and imidazopyridazine mTOR inhibitors” (Bioorg Med Chem Lett, 2012).
pIC50: −log10 of the molar value. Converted amounts (≈) assume the structure as drawn.

Legend:
[1] = Inhibition of mTORC1-mediated 4EBP1-phosphorylation in human U87 cells; format: cell-based, U-87MG ATCC; details: for pIC50: Homo sapiens, U-87 MG, read-out: IC50
[2] = Volume of distribution at steady state in rat at 0.5 mg/kg, iv; format: ADME, organism-based; parameters: dose 0.5 mg/kg, route intravenous; details: in vivo, read-out: Vdss
[3] = Oral bioavailability in rat at 5 mg/kg; format: ADME, organism-based; details: in vivo
How it was run: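 Rat oral PK at 5.0 mpk in 1% Tween 80, 2% HPMC, 97% H2O, pH 2.2 (methanesulfonic acid).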

[4] = Half life in rat at 0.5 mg/kg, iv; format: ADME, organism-based; parameters: dose 0.5 mg/kg, route intravenous; details: in vivo
[5] = Clearance in rat at 0.5 mg/kg, iv; format: ADME, organism-based; parameters: dose 0.5 mg/kg, route intravenous; details: in vivo
[6] = biological target: Phosphatidylinositol 4,5-bisphosphate 3-kinase catalytic subunit alpha isoform (Homo sapiens, UniProt P42336); assay: Inhibition of PI3Kalpha by AlphaScreen assay
Phosphatidylinositol 4,5-bisphosphate 3-kinase catalytic subunit alpha isoform, sequence (P42336 whole entry, canonical isoform): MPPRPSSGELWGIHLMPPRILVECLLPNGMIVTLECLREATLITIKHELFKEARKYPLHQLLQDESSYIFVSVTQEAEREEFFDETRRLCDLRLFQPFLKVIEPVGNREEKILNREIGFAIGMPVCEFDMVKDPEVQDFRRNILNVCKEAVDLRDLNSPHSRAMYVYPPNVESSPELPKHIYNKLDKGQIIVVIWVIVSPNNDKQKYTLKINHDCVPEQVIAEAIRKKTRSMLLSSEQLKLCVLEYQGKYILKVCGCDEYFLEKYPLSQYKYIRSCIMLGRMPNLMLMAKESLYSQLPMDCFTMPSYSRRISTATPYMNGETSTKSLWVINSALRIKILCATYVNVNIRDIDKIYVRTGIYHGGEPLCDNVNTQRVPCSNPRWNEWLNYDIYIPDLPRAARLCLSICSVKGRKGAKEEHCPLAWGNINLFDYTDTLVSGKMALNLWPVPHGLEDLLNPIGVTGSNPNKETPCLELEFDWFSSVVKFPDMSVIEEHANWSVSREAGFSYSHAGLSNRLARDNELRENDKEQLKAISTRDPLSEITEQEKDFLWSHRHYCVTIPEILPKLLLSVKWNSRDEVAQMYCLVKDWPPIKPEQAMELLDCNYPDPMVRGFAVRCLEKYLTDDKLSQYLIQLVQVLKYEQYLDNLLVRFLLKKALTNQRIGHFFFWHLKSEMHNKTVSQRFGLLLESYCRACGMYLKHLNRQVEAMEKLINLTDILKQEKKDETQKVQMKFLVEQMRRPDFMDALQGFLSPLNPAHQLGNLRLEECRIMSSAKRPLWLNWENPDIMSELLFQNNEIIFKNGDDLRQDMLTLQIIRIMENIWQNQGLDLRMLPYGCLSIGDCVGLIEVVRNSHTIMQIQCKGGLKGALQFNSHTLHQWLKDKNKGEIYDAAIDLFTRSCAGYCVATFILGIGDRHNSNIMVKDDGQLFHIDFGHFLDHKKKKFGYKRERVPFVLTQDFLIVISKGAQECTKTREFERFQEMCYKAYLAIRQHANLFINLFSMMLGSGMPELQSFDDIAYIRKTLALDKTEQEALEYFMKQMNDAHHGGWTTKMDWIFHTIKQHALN

[7] = AUC in rat at 0.5 mg/kg, iv; format: ADME, organism-based, Plasma; parameters: dose 0.5 mg/kg, route intravenous; details: plasma
[8] = biological target: Serine/threonine-protein kinase mTOR (Homo sapiens, UniProt P42345); assay: Inhibition of mTOR by LanthaScreen assay
[9] = Clearance in rat at 1 mg/kg, iv; format: ADME, organism-based; parameters: dose 1 mg/kg, route intravenous; details: in vivo
[10] = Inhibition of mTORC2-mediated AKT Ser473-phosphorylation in human U87 cells; format: cell-based, U-87MG ATCC; details: U-87 MG
How it was run: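 Cell assay in U87 cells measuring pAKT (S473), n ≥ 2.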

[11] = Solubility of the compound in simulated intestinal fluid; format: physicochemical
[12] = Plasma protein binding in rat at 5 mg/kg, po; format: ADME, organism-based; parameters: dose 5 mg/kg, route oral; details: read-out: PPB (converted)
[13] = species: Rattus norvegicus; assay: Unbound clearance in rat; format: ADME, organism-based; details: in vivo

Structure (SMILES)	pIC50 [1]	Vd [2] [L/kg]	bioavailability [3] [%]	half-life [4] [min]	clearance [5] [mL/min/kg]	pIC50 [6]	AUC [7] [µM·h]	pIC50 [8]	clearance [9] [mL/min/kg]	pIC50 [10]	solubility [11] [µg/mL]	fraction unbound [12]	IC50 ([1]; u-87mg atcc)	CL free [13] [mL/min/kg]
CC(=O)Nc1cc(-c2c(Nc3ccn(C)n3)nc3ccc(-c4cnco4)cn23)nc(C)n1	6.46	4.1	3	42	117	5.50	0.2	7.70	–	–	–	–	–	–
Cc1nc(N)nc(-c2c(Nc3cc[nH]n3)nc3ccc(-c4cnccc4C)cn23)n1	7.31	–	–	–	–	7.14	–	8.70	33.3	7.89	–	–	–	–
CNc1cc(-c2c(Nc3cc[nH]n3)nc3cccnn23)nc(C)n1	6.15	1.3	29	15.6	80	5.94	–	7.20	–	–	7 (≈ 21.8 µM)	–	–	–
CC(=O)Nc1cc(-c2c(Nc3cc[nH]n3)nc3ccccn23)nc(C)n1	7.22	1.2	–	31.2	38.3	6.95	0.6	8.05	–	–	–	–	–	–
Cc1nc(N)nc(-c2c(Nc3cc[nH]n3)nc3ccc(-c4ccccc4C)cn23)n1	6.19	–	–	–	–	6.41	–	7.68	33.3	7.27	–	–	–	–
Cc1nc(Nc2cccnn2)cc(-c2c(Nc3ccn[nH]3)nc3cccnn23)n1	6.56	–	–	–	–	6.76	–	7.62	–	–	–	–	–	–
CC(=O)Nc1cc(-c2c(Nc3cc[nH]n3)nc3cccnn23)nc(C)n1	7.35	6.3	46	49.2	43.3	7.33	0.6	8.52	–	–	200 (≈ 572 µM)	0.056	–	–
Cc1cc(-c2ccc3nc(Nc4cc[nH]n4)c(-c4nc(C)nc(N)n4)n3c2)on1	7.14	–	–	–	–	6.75	–	8.52	33.3	8.15	–	–	–	–
Cc1nc(N)nc(-c2c(Nc3ccn(C)n3)nc3ccc(-c4cncnc4)cn23)n1	–	1	–	15.6	41.7	6.20	–	7.12	–	–	1 (≈ 2.5 µM)	–	Not Active	–
Cc1nc(Nc2cccnc2)cc(-c2c(Nc3ccn[nH]3)nc3cccnn23)n1	5.19	–	–	–	–	5.94	–	6.83	–	–	1 (≈ 2.6 µM)	–	–	–
CC(=O)Nc1cc(-c2c(Nc3ccn(C)n3)nc3ccccn23)nc(C)n1	6.03	0.6	4	39.6	10	5.34	2.3	7.17	–	–	–	0.056	–	180
CC(=O)Nc1cc(-c2c(Nc3ccn(C)n3)nc3cccnn23)nc(C)n1	5.91	0.8	34	23.4	18.3	5.78	1.3	7.26	–	–	–	0.033	–	555
COc1ncccc1-c1ccc2nc(Nc3ccn[nH]3)c(-c3nc(C)nc(N)n3)n2c1	6.29	–	–	–	–	6.57	–	7.41	33.3	6.86	–	–	–	–
Cc1cc(-c2ccc3nc(Nc4cc[nH]n4)c(-c4nc(C)nc(N)n4)n3c2)ccn1	6.65	–	–	–	–	6.62	–	8.40	33.3	7.64	–	–	–	–
Cc1nc(N)nc(-c2c(Nc3ccn[nH]3)nc3ccc(-c4cnn(C5CC5)c4)cn23)n1	7.24	–	–	–	–	6.84	–	8.70	33.3	8.10	–	–	–	–
Cc1nc(Nc2cnccn2)cc(-c2c(Nc3ccn[nH]3)nc3cccnn23)n1	7.18	2.5	–	25.2	96.7	6.91	–	8.22	–	–	–	–	–	–
Cc1nc(N)nc(-c2c(Nc3cc[nH]n3)nc3ccc(-c4cccnc4C)cn23)n1	7.39	–	–	–	–	6.92	–	8.52	33.3	8.00	–	–	–	–
Cc1nccc(-c2c(Nc3ccn[nH]3)nc3cccnn23)n1	5.66	0.62	–	13.8	31.7	5.52	–	6.85	–	–	14 (≈ 47.9 µM)	–	–	–
Cc1nc(N)nc(-c2c(Nc3cc[nH]n3)nc3ccc(-c4cccnc4)cn23)n1	7.00	–	–	–	–	6.92	–	8.52	33.3	7.92	–	–	–	–
COc1cnnc(Nc2cc(-c3c(Nc4cc[nH]n4)nc4cccnn34)nc(C)n2)c1	7.07	9.1	–	70.8	103	7.27	–	8.52	–	–	175 (≈ 421 µM)	–	–	–
CC(=O)Nc1cc(-c2c(Nc3ccn(C)n3)nc3ccc(-c4cnn(C(C)C)c4)cn23)nc(C)n1	6.16	2.1	8	258	8.33	< 3.90	1.8	7.80	–	–	–	0.004	–	–
Cc1nc(N)nc(-c2c(Nc3ccn[nH]3)nc3ccc(-c4cncn4C)cn23)n1	6.56	–	–	–	–	6.33	–	8.30	33.3	7.64	–	–	–	–
Cc1nc(N)nc(-c2c(Nc3cc[nH]n3)nc3ccc(-c4ccncc4)cn23)n1	6.49	–	–	–	–	6.51	–	8.22	33.3	7.59	–	–	–	–
Cc1nc(Nc2cnn(C3CCOC3)c2)cc(-c2c(Nc3ccn[nH]3)nc3cccnn23)n1 (configuration not stated)	6.84	3.2	–	21.6	100	6.98	–	7.44	–	–	> 200	–	–	–
Cc1nc(N)nc(-c2c(Nc3ccn[nH]3)nc3ccc(-c4cccc(F)c4)cn23)n1	6.04	–	–	–	–	6.18	–	7.57	33.3	7.14	–	–	–	–
CC(=O)Nc1cccc(-c2ccc3nc(Nc4cc[nH]n4)c(-c4nc(C)nc(N)n4)n3c2)c1	6.94	–	–	–	–	7.02	–	–	33.3	7.54	–	–	–	–
Cc1nc(N)nc(-c2c(Nc3cc[nH]n3)nc3ccc(-c4cncnc4)cn23)n1	7.03	–	–	–	–	7.07	–	8.70	33.3	8.30	–	–	–	–
Cc1nc(N)nc(-c2c(Nc3ccn[nH]3)nc3ccc(-c4cncnc4C)cn23)n1	7.24	–	–	–	–	7.17	–	8.52	33.3	8.22	–	–	–	–
Cc1nc(N)nc(-c2c(Nc3cc[nH]n3)nc3ccc(-c4ccccc4F)cn23)n1	7.17	–	–	–	–	6.19	–	7.82	33.3	7.19	–	–	–	–
